In brackets after ≈: the same amount, converted by molar mass. Activity calls are given as the source filed them. The rule behind the calls is not given here.
Key:
[1] = system: Salmonella typhimurium; assay: Antimicrobial activity against Salmonella Typhimurium at 1 umol/spot after 18 hrs by TLC-bioautographic method; format: functional, Salmonella enterica subsp. enterica serovar Typhimurium
In short: (§1)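 TLC bioautography. Samples are spotted on silica gel TLC plates, then sprayed with bacteria (1.0 × 10^5 cfu/ml) in tryptic soy broth. Plates are incubated 18 h at 37 C and sprayed with 3% aqueous p-iodonitrotetrazolium violet. After a further 3 h, growth is stopped with 70% EtOH. White zones on a pink background are scored as inhibition-zone diameter with standard errors.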

[2] = system: Listeria monocytogenes; assay: Antimicrobial activity against Listeria monocytogenes after 24 hrs by microdilution technique; format: functional
In short: (§2)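 Broth microdilution in LB medium. Inoculum is 1.0 × 10^4 cfu per well, from a saline-adjusted suspension of 1.0 × 10^5 cfu/ml. Compounds are dissolved in DMSO. Incubated 24 h at 28 C. MIC is the lowest concentration with no visible growth under a binocular microscope. MBC is read by subculture into fresh broth for 72 h, with no growth taken as 99.5% kill. OD is read at 655 nm.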

[3] = system: Micrococcus flavus; assay: Antimicrobial activity against Micrococcus flavus at 1 umol/spot after 18 hrs by TLC-bioautographic method; format: functional; in short: as §1
[4] = system: Salmonella typhimurium; assay: Antimicrobial activity against Salmonella Typhimurium after 24 hrs by microdilution technique; format: functional, Salmonella enterica subsp. enterica serovar Typhimurium; details: Salmonella enterica; in short: as §2
[5] = system: Escherichia coli; assay: Antimicrobial activity against Escherichia coli at 10 ug/disk after 24 hrs by disk diffusion assay; format: functional
In short: (§3)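 Disc diffusion on 4 mm filter discs. Bacteria are grown overnight in LB at 28 C, then adjusted in saline to 1.0 × 10^5 cfu/ml. The suspension is mixed into top agar over peptone agar plates. Plates are incubated 24 h at 28 C, and growth-inhibition zone diameter is measured. Streptomycin and ampicillin controls are applied from a 1 mg/ml stock. Tests are done in duplicate.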

[6] = system: Pseudomonas aeruginosa; assay: Antimicrobial activity against Pseudomonas aeruginosa at 1 umol/spot after 18 hrs by TLC-bioautographic method; format: functional; in short: as §1
[7] = system: Bacillus cereus; assay: Antimicrobial activity against Bacillus cereus at 1 umol/disk after 24 hrs by disk diffusion assay; format: functional; in short: as §3
[8] = system: Staphylococcus aureus; assay: Antimicrobial activity against Staphylococcus aureus at 1 umol/spot after 18 hrs by TLC-bioautographic method; format: functional; in short: as §1
[9] = system: Bacillus cereus; assay: Antimicrobial activity against Bacillus cereus after 24 hrs by microdilution technique; format: functional; in short: as §2
[10] = system: Listeria monocytogenes; assay: Antimicrobial activity against Listeria monocytogenes at 10 ug/disk after 24 hrs by disk diffusion assay; format: functional; in short: as §3
[11] = system: Escherichia coli; assay: Antimicrobial activity against Escherichia coli at 1 umol/spot after 18 hrs by TLC-bioautographic method; format: functional; in short: as §1
[12] = system: Bacillus cereus; assay: Antimicrobial activity against Bacillus cereus at 1 umol/spot after 18 hrs by TLC-bioautographic method; format: functional; in short: as §1
[13] = system: Micrococcus flavus; assay: Antimicrobial activity against Micrococcus flavus at 10 ug/disk after 24 hrs by disk diffusion assay; format: functional; in short: as §3
[14] = system: Pseudomonas aeruginosa; assay: Antimicrobial activity against Pseudomonas aeruginosa at 1 umol/disk after 24 hrs by disk diffusion assay; format: functional; in short: as §3
[15] = system: Salmonella typhimurium; assay: Antimicrobial activity against Salmonella Typhimurium at 10 ug/disk after 24 hrs by disk diffusion assay; format: functional, organism-based; details: Salmonella enterica subsp. enterica serovar Typhimurium; in short: as §3
[16] = system: Listeria monocytogenes; assay: Antimicrobial activity against Listeria monocytogenes at 1 umol/disk after 24 hrs by disk diffusion assay; format: functional; in short: as §3
[17] = system: Bacillus cereus; assay: Antimicrobial activity against Bacillus cereus at 10 ug/disk after 24 hrs by disk diffusion assay; format: functional; in short: as §3
[18] = system: Enterobacter cloacae; assay: Antimicrobial activity against Enterobacter cloacae at 1 umol/disk after 24 hrs by disk diffusion assay; format: functional; in short: as §3
[19] = system: Escherichia coli; assay: Antimicrobial activity against Escherichia coli at 1 umol/disk after 24 hrs by disk diffusion assay; format: functional; in short: as §3
[20] = system: Enterobacter cloacae; assay: Antimicrobial activity against Enterobacter cloacae at 1 umol/spot after 18 hrs by TLC-bioautographic method; format: functional; in short: as §1
[21] = system: Micrococcus flavus; assay: Antimicrobial activity against Micrococcus flavus after 24 hrs by microdilution technique; format: functional; in short: as §2
[22] = system: Enterobacter cloacae; assay: Antimicrobial activity against Enterobacter cloacae at 10 ug/disk after 24 hrs by disk diffusion assay; format: functional; in short: as §3
[23] = system: Staphylococcus aureus; assay: Antimicrobial activity against Staphylococcus aureus at 1 umol/disk after 24 hrs by disk diffusion assay; format: functional; parameters: unit not given here; in short: as §3
[24] = system: Pseudomonas aeruginosa; assay: Antimicrobial activity against Pseudomonas aeruginosa at 10 ug/disk after 24 hrs by disk diffusion assay; format: functional; in short: as §3
[25] = system: Micrococcus flavus; assay: Antimicrobial activity against Micrococcus flavus at 1 umol/disk after 24 hrs by disk diffusion assay; format: functional; in short: as §3
[26] = system: Staphylococcus aureus; assay: Antimicrobial activity against Staphylococcus aureus at 10 ug/disk after 24 hrs by disk diffusion assay; format: functional; details: for zone of inhibition at 10 µg/disc: read-out: IZ; in short: as §3
[27] = system: Salmonella typhimurium; assay: Antimicrobial activity against Salmonella Typhimurium at 1 umol/disk after 24 hrs by disk diffusion assay; format: functional, organism-based; details: Salmonella enterica subsp. enterica serovar Typhimurium; in short: as §3
[28] = system: Staphylococcus aureus; assay: Antimicrobial activity against Staphylococcus aureus after 24 hrs by microdilution technique; format: functional; in short: as §2
[29] = system: Enterobacter cloacae; assay: Antimicrobial activity against Enterobacter cloacae after 24 hrs by microdilution technique; format: functional; in short: as §2
[30] = system: Listeria monocytogenes; assay: Antimicrobial activity against Listeria monocytogenes at 1 umol/spot after 18 hrs by TLC-bioautographic method; format: functional; in short: as §1
[31] = system: Pseudomonas aeruginosa; assay: Antimicrobial activity against Pseudomonas aeruginosa after 24 hrs by microdilution technique; format: functional; in short: as §2
[32] = system: Escherichia coli; assay: Antimicrobial activity against Escherichia coli after 24 hrs by microdilution technique; format: functional; in short: as §2
[33] = Salmonella enterica subsp. enterica serovar Typhimurium

Row | SMILES | MBC [2] | MIC [2] | inhibition zone (IZ) [3] | MBC [4] | MIC [4] | inhibition zone (IZ) [5] | inhibition zone (IZ) [6] | inhibition zone (IZ) [7] | inhibition zone (IZ) [8] | MBC [9] | MIC [9] | inhibition zone (IZ) [10] | inhibition zone (IZ) [11] | inhibition zone (IZ) [12] | inhibition zone (IZ) [14] | inhibition zone (IZ) [15] | inhibition zone (IZ) [16] | inhibition zone (IZ) [17] | inhibition zone (IZ) [18] | inhibition zone (IZ) [19] | also measured
1 | Nc1nc(-c2ccc(Cl)cc2)cc(-c2ccc(Nc3nc(Nc4ccccc4)nc(Nc4ccccc4)n3)cc2)n1 | 716 µM (≈ 400 µg/mL) | 358 µM (≈ 200 µg/mL) | 0.07 millimeter | 358 µM (≈ 200 µg/mL) | 179 µM (≈ 99.9 µg/mL) | inactive | inactive | inactive | 0.04 millimeter | 179 µM (≈ 99.9 µg/mL) | 89.5 µM (≈ 49.9 µg/mL) | inactive | 0.08 millimeter | 0.09 millimeter | inactive | inactive | inactive | inactive | inactive | inactive | inhibition zone (IZ) [1]: 0.07 millimeter; zone of inhibition at 10 µg/disc ([13]; read-out: IZ): 9 mm; inhibition zone (IZ) [20]: inactive; MBC [21]: 358 µM (≈ 200 µg/mL); MIC [21]: 179 µM (≈ 99.9 µg/mL); inhibition zone (IZ) [22]: inactive; inhibition zone (IZ) [23]: 0.04; inhibition zone (IZ) [24]: inactive; inhibition zone (IZ) [25]: 0.05 millimeter; zone of inhibition at 10 µg/disc [26]: 7 mm; inhibition zone (IZ) [27]: inactive; MBC [28]: 358 µM (≈ 200 µg/mL); MIC [28]: 179 µM (≈ 99.9 µg/mL); MBC [29]: 179 µM (≈ 99.9 µg/mL); MIC [29]: 89.5 µM (≈ 49.9 µg/mL); inhibition zone (IZ) [30]: 0.08 millimeter; MBC [31]: 358 µM (≈ 200 µg/mL); MIC [31]: 179 µM (≈ 99.9 µg/mL); MBC [32]: 179 µM (≈ 99.9 µg/mL); MIC [32]: 89.5 µM (≈ 49.9 µg/mL)
2 | Nc1nc(-c2ccc(Nc3nc(Nc4ccccc4)nc(Nc4ccccc4)n3)cc2)cc(-c2ccc([N+](=O)[O-])cc2)n1 | 704 µM (≈ 400 µg/mL) | 704 µM (≈ 400 µg/mL) | 0.07 millimeter | 704 µM (≈ 400 µg/mL) | 352 µM (≈ 200 µg/mL) | inactive | inactive | inactive | inactive | 352 µM (≈ 200 µg/mL) | 176 µM (≈ 100 µg/mL) | inactive | inactive | inactive | inactive | inactive | inactive | inactive | inactive | inactive | inhibition zone (IZ) [1, 33]: inactive; inhibition zone (IZ) [13]: inactive; inhibition zone (IZ) [20]: inactive; MBC [21]: 704 µM (≈ 400 µg/mL); MIC [21]: 352 µM (≈ 200 µg/mL); inhibition zone (IZ) [22]: inactive; inhibition zone (IZ) [23]: inactive; inhibition zone (IZ) [24]: inactive; inhibition zone (IZ) [25]: inactive; inhibition zone (IZ) [26]: inactive; inhibition zone (IZ) [27]: inactive; MBC [28]: 352 µM (≈ 200 µg/mL); MIC [28]: 176 µM (≈ 100 µg/mL); MBC [29]: 352 µM (≈ 200 µg/mL); MIC [29]: 176 µM (≈ 100 µg/mL); inhibition zone (IZ) [30]: 0.1 millimeter; MBC [31]: 704 µM (≈ 400 µg/mL); MIC [31]: 352 µM (≈ 200 µg/mL); MBC [32]: 352 µM (≈ 200 µg/mL); MIC [32]: 176 µM (≈ 100 µg/mL)
3 | COc1ccccc1C1CC(c2ccc(Nc3nc(Nc4ccccc4)nc(Nc4ccccc4)n3)cc2)=NN1C(C)=O (stereo not given) | 700 µM (≈ 399 µg/mL) | 700 µM (≈ 399 µg/mL) | inactive | 700 µM (≈ 399 µg/mL) | 350 µM (≈ 200 µg/mL) | inactive | inactive | inactive | inactive | 350 µM (≈ 200 µg/mL) | 175 µM (≈ 99.9 µg/mL) | inactive | inactive | inactive | inactive | inactive | inactive | inactive | inactive | inactive | inhibition zone (IZ) [1, 33]: inactive; inhibition zone (IZ) [13]: inactive; inhibition zone (IZ) [20]: 0.08 millimeter; MBC [21]: 350 µM (≈ 200 µg/mL); MIC [21]: 175 µM (≈ 99.9 µg/mL); inhibition zone (IZ) [22]: inactive; inhibition zone (IZ) [23]: inactive; inhibition zone (IZ) [24]: inactive; inhibition zone (IZ) [25]: inactive; inhibition zone (IZ) [26]: inactive; inhibition zone (IZ) [27]: inactive; MBC [28]: 700 µM (≈ 399 µg/mL); MIC [28]: 350 µM (≈ 200 µg/mL); MBC [29]: 350 µM (≈ 200 µg/mL); MIC [29]: 175 µM (≈ 99.9 µg/mL); inhibition zone (IZ) [30]: 0.08 millimeter; MBC [31]: 700 µM (≈ 399 µg/mL); MIC [31]: 350 µM (≈ 200 µg/mL); MBC [32]: 700 µM (≈ 399 µg/mL); MIC [32]: 350 µM (≈ 200 µg/mL)
4 | N#Cc1c(-c2ccco2)cc(-c2ccc(Nc3nc(Nc4ccccc4)nc(Nc4ccccc4)n3)cc2)nc1N | 744 µM (≈ 400 µg/mL) | 372 µM (≈ 200 µg/mL) | inactive | 372 µM (≈ 200 µg/mL) | 186 µM (≈ 100 µg/mL) | inactive | inactive | inactive | inactive | 186 µM (≈ 100 µg/mL) | 93 µM (≈ 50 µg/mL) | inactive | inactive | inactive | inactive | inactive | inactive | inactive | inactive | inactive | inhibition zone (IZ) [1]: 0.07 millimeter; inhibition zone (IZ) [13]: inactive; inhibition zone (IZ) [20]: 0.09 millimeter; MBC [21]: 186 µM (≈ 100 µg/mL); MIC [21]: 93 µM (≈ 50 µg/mL); inhibition zone (IZ) [22]: inactive; inhibition zone (IZ) [23]: 0.03; inhibition zone (IZ) [24]: inactive; inhibition zone (IZ) [25]: inactive; zone of inhibition at 10 µg/disc [26]: 6 mm; inhibition zone (IZ) [27]: inactive; MBC [28]: 372 µM (≈ 200 µg/mL); MIC [28]: 186 µM (≈ 100 µg/mL); MBC [29]: 372 µM (≈ 200 µg/mL); MIC [29]: 186 µM (≈ 100 µg/mL); inhibition zone (IZ) [30]: 0.08 millimeter; MBC [31]: 744 µM (≈ 400 µg/mL); MIC [31]: 372 µM (≈ 200 µg/mL); MBC [32]: 186 µM (≈ 100 µg/mL); MIC [32]: 93 µM (≈ 50 µg/mL)

Source: ChEMBL document CHEMBL1154716, “Synthesis of some new S-triazine based chalcones and their derivatives as potent antimicrobial agents” (2010)
